ChEMBL document CHEMBL1149773, “Synthesis, determination of the lipophilicity, anticancer and antimicrobial properties of some fused 1,2,4-triazole derivatives” (Eur J Med Chem, 2008)

Assays:
[1] = Lipophilicity, log kw in dioxane aqueous system at pH 3.5; type: physicochemical; details: buffer
Outline: (§1)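 RP-HPLC on an octadecyl silica column (150 × 4.6 mm, 5 µm) at 22 ± 1 °C, flow 1.0 mL min⁻¹, UV detection at 254 nm. Mobile phase was methanol, acetonitrile or dioxane with water and 0.01 M phosphate buffer pH 3.5 containing 0.05 M DEA. log k_W was extrapolated to pure water by regression.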

[2] = Lipophilicity, log kw in acetonitrile aqueous system at pH 3.5; type: physicochemical; outline: as §1
[3] = Lipophilicity, log kw in methanol aqueous system at pH 3.5; type: physicochemical; outline: as §1
[4] = Antiproliferative activity against human skin fibroblast assessed as cell viability at 1 uM by MTT assay; type: cell-based; details: human skin fibroblasts, read-out: Activity
Outline: (§2)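 Log-phase cells, kept in supplemented RPMI 1640 (HSF in DMEM/10% FBS) at 37 °C, 5% CO2, were exposed 24 h to 1, 50 or 100 µM compound from DMSO. They were washed, given 0.5 mg/mL MTT in HEPES buffer pH 7.4 for 45 min at 37 °C, and formazan was dissolved in DMSO and read at 570 nm. Values are % viability versus control from three independent measurements.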

[5] = Antiproliferative activity against human skin fibroblast assessed as cell viability at 50 uM by MTT assay; type: cell-based; details: human skin fibroblasts, read-out: Activity
Outline: (§3)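 MTT viability assay on primary human skin fibroblasts grown in DMEM with 10% FBS and penicillin/streptomycin. Compounds were dissolved in DMSO and given at 1, 50 or 100 µM for 24 h. Cells were washed in HEPES-buffered medium (pH 7.4) and then given MTT 0.5 mg mL⁻¹ for 45 min at 37 °C. Formazan was dissolved in DMSO and read at 570 nm. Viability is % of control; three independent measurements.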

[6] = Antiproliferative activity against human skin fibroblast assessed as cell viability at 100 uM by MTT assay; type: cell-based; details: human skin fibroblasts, read-out: Activity; outline: as §3
[7] = Antiproliferative activity against human RPMI cells assessed as cell viability at 1 uM by MTT assay; type: functional; details: read-out: Activity; outline: as §2
[8] = Antiproliferative activity against human RPMI cells assessed as cell viability at 50 uM by MTT assay; type: functional; details: read-out: Activity; outline: as §2
[9] = Antiproliferative activity against human RPMI cells assessed as cell viability at 100 uM by MTT assay; type: functional; details: read-out: Activity; outline: as §2
[10] = test system: HeLa; test: Antiproliferative activity against human HeLa cells assessed as cell viability at 1 uM by MTT assay; type: functional; details: read-out: Activity; outline: as §2
[11] = test system: HeLa; test: Antiproliferative activity against human HeLa cells assessed as cell viability at 50 uM by MTT assay; type: functional; details: read-out: Activity; outline: as §2
[12] = test system: HeLa; test: Antiproliferative activity against human HeLa cells assessed as cell viability at 100 uM by MTT assay; type: functional; details: read-out: Activity; outline: as §2

logKw [1] | logKw [2] | logKw [3] | SMILES | viability at 1 µM [4] [%] | viability at 50 µM [5] [%] | viability at 100 µM [6] [%] | viability at 1 µM [7] [%] | viability at 50 µM [8] [%] | viability at 100 µM [9] [%] | viability at 1 µM [10] [%] | viability at 50 µM [11] [%] | viability at 100 µM [12] [%]
1.52 | 1.54 | 1.88 | COc1ccc(N2CCn3c(COc4ccc(Cl)cc4)nnc32)cc1 | 80.3 | 67.1 | 64.6 | 99.7 | 98.4 | 94.9 | 81.5 | 72.1 | 68.9
3.87 | 3.7 | 4.61 | Cc1cc(Cl)ccc1OCc1nnc2n1CCN2c1ccc(Cl)cc1 | 79.5 | 74 | 71 | 46.4 | 32.4 | 31.1 | 92.1 | 71.8 | 71
1.22 | 1.56 | 1.87 | COc1ccc(N2CCn3cnnc32)cc1 | 105 | 95.2 | 89.3 | 102 | 96.5 | 91.3 | 93 | 91.7 | 80.6
1.78 | 1.37 | 1.62 | c1ccc(OCc2nnc3n2CCN3c2ccccc2)cc1 | 91.7 | 87.6 | 83 | 104 | 99 | 101 | 85.3 | 71.1 | 70.3

Further lines, the compound ahead of its results:

SMILES | logKw [1] | logKw [2] | logKw [3] | viability at 1 µM [4] [%] | viability at 50 µM [5] [%] | viability at 100 µM [6] [%] | viability at 1 µM [7] [%] | viability at 50 µM [8] [%] | viability at 100 µM [9] [%] | viability at 1 µM [10] [%] | viability at 50 µM [11] [%] | viability at 100 µM [12] [%]
c1ccc(N2CCn3cnnc32)cc1 | 1.16 | 1.37 | 1.62 | 97.6 | 89.5 | 85.6 | 99.3 | 102 | 97.6 | 73.2 | 75.4 | 72.8
Clc1ccc(N2CCn3cnnc32)cc1 | 1.89 | 2.7 | 2.19 | 101 | 90.9 | 90.7 | 104 | 96.9 | 87.5 | 77.9 | 67.6 | 68.4
Clc1ccc(N2CCn3cnnc32)cc1Cl | 2.49 | 2.11 | 2.92 | – | – | – | – | – | – | – | – | –
Clc1ccc(OCc2nnc3n2CCN3c2ccc(Cl)cc2)cc1 | 3.41 | 3.23 | 4.38 | 88.7 | 63.8 | 16.2 | 60.1 | 34.5 | 34 | 63.2 | 56.3 | 52.4
Cc1ccc(N2CCn3c(COc4ccc(Cl)cc4)nnc32)cc1 | 3.55 | 3.04 | 4.27 | 88.1 | 68.4 | 64.7 | 104 | 39.5 | 39.9 | 89 | 78.3 | 77.9
